For three compounds, inhibition results are on record in ChEMBL document CHEMBL4118021, “Studies of TAK1-centered polypharmacology with novel covalent TAK1 inhibitors” (Bioorg Med Chem, 2017).

What all share (assay type): cell-based
For assay [1], the target named is Mitogen-activated protein kinase kinase kinase 1 (Homo sapiens) (UniProt Q13233). Briefly: Inhibition of MAP3K1 in human SKCO1 cells at 1 uM after 4 hrs using biotin labeled DVKGANLLIDSTGQR probe by mass-spectrometric analysis relative to control.
Chain of Mitogen-activated protein kinase kinase kinase 1 (Homo sapiens) (Q13233 whole entry): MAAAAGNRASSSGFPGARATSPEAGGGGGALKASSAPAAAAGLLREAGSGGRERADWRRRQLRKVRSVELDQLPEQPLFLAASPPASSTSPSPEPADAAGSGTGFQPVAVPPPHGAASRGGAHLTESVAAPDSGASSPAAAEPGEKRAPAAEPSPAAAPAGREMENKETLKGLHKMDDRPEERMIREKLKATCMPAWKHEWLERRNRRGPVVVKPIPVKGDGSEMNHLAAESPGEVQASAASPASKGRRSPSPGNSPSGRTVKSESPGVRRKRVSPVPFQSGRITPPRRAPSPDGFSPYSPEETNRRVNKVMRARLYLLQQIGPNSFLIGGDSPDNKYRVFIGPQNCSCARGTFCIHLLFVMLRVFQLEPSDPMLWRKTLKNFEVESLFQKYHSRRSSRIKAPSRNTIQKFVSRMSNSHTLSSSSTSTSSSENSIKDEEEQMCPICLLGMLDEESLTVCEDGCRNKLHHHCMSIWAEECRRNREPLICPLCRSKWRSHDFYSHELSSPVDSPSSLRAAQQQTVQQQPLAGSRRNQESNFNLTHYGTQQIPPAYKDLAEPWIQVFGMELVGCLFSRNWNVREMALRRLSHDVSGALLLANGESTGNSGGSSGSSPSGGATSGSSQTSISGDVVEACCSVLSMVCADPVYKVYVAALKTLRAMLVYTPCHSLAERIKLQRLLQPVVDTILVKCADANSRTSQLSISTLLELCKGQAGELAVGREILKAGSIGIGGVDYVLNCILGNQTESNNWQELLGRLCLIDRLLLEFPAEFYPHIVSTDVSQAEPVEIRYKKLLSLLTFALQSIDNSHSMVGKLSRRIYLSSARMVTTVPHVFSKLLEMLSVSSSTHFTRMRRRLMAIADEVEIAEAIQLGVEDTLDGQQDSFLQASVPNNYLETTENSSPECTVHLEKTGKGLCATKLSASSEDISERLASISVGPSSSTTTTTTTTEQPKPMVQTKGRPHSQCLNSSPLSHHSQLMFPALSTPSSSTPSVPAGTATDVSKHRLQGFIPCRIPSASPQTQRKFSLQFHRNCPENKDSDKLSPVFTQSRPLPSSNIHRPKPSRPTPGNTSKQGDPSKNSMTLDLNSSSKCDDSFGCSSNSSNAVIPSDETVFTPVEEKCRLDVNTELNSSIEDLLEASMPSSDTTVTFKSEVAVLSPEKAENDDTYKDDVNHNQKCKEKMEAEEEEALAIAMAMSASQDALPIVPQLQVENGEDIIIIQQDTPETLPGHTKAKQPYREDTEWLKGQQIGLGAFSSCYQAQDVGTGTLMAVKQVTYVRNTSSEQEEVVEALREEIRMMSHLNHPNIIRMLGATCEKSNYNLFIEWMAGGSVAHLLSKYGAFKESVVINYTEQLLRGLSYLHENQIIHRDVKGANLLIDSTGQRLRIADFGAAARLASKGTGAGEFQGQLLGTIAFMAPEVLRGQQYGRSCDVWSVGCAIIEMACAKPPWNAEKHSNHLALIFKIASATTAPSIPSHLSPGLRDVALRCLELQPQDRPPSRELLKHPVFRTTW
The target of assay [2] is T1, Dual specificity protein kinase TTK (Homo sapiens) (UniProt P33981).
T1 sequence (whole entry): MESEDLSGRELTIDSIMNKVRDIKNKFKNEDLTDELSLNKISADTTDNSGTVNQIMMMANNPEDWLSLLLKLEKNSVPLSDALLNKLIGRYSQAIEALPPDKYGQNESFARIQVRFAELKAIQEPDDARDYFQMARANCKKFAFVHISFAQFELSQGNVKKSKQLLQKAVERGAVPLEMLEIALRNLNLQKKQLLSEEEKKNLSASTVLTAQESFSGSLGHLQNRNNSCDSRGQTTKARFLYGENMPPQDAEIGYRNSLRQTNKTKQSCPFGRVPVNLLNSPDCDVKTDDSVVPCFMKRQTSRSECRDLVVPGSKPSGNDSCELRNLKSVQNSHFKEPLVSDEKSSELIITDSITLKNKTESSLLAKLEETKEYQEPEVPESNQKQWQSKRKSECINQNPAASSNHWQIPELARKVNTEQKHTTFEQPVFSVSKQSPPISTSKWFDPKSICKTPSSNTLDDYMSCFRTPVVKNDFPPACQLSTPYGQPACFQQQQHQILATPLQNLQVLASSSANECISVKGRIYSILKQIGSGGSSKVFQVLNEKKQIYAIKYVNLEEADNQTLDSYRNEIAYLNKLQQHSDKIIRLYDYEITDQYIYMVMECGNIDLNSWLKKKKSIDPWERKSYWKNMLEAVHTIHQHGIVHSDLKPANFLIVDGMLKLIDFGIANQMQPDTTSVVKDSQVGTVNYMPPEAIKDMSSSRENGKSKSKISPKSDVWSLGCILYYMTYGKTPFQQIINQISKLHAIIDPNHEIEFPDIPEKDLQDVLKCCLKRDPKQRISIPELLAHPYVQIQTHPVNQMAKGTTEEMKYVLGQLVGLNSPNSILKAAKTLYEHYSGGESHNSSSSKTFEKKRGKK
Put plainly: Inhibition of TTK in human SKCO1 cells at 1 uM after 4 hrs using biotin labeled NMLEAVHTIHQHGIVHSDLKPANFLIDGMLK probe by mass-spectrometric analysis relative to control. In a few lines:
(§1)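 Live SK-CO-1 cells exposed to compound at 1 μM or DMSO for 4 h (KiNativ). Lysates then labeled with lysine-reactive ATP/ADP-biotin probe, and probe-labeled kinase peptides quantified by mass spectrometry. Percent inhibition of probe-dependent recovery calculated relative to DMSO-treated cells.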

In assay [3] the target is Cyclin-dependent kinase 15 (Homo sapiens) (UniProt Q96Q40). Put plainly: Inhibition of PFTAIRE2 in human SKCO1 cells at 1 uM after 4 hrs using biotin labeled DLKPQNLLISHLGELK probe by mass-spectrometric analysis relative to control. In a few lines: as §1
Chain of Cyclin-dependent kinase 15 (Homo sapiens) (Q96Q40 whole entry): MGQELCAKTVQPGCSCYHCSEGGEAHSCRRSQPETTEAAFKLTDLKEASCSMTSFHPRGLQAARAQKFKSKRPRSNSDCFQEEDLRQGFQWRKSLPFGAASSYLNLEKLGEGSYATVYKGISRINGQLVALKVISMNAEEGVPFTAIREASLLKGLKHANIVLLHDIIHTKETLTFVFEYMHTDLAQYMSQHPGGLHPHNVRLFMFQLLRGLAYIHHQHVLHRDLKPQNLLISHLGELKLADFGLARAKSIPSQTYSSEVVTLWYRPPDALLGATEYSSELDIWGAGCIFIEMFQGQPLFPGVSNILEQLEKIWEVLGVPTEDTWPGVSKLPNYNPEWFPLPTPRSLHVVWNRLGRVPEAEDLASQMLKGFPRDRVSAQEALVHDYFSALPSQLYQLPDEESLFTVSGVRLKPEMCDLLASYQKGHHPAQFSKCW
The target of assay [4] is Cyclin-dependent kinase 7 (Homo sapiens) (UniProt P50613). Briefly: Inhibition of CDK7 in human SKCO1 cells at 1 uM after 4 hrs using biotin labeled DLKPNNLLLDENGVLK probe by mass-spectrometric analysis relative to control.
Chain of Cyclin-dependent kinase 7 (Homo sapiens) (P50613 whole entry): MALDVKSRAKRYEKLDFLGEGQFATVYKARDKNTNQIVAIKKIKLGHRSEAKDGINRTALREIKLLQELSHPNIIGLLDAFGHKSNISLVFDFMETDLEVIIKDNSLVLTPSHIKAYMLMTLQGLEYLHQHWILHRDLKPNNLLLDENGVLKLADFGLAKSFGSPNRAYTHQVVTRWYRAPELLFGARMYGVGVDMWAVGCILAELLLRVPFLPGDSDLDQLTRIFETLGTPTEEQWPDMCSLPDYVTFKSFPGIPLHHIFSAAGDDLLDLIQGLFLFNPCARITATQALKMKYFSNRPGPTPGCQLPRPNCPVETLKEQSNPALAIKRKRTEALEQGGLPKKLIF
Assay [5] deals with Epidermal growth factor receptor (Homo sapiens) (UniProt P00533). Put plainly: Inhibition of EGFR in human SKCO1 cells at 1 uM after 4 hrs using biotin labeled LLGAEEKEYHAEGGKVPIK probe by mass-spectrometric analysis relative to control.
Chain of Epidermal growth factor receptor (Homo sapiens) (P00533 whole entry): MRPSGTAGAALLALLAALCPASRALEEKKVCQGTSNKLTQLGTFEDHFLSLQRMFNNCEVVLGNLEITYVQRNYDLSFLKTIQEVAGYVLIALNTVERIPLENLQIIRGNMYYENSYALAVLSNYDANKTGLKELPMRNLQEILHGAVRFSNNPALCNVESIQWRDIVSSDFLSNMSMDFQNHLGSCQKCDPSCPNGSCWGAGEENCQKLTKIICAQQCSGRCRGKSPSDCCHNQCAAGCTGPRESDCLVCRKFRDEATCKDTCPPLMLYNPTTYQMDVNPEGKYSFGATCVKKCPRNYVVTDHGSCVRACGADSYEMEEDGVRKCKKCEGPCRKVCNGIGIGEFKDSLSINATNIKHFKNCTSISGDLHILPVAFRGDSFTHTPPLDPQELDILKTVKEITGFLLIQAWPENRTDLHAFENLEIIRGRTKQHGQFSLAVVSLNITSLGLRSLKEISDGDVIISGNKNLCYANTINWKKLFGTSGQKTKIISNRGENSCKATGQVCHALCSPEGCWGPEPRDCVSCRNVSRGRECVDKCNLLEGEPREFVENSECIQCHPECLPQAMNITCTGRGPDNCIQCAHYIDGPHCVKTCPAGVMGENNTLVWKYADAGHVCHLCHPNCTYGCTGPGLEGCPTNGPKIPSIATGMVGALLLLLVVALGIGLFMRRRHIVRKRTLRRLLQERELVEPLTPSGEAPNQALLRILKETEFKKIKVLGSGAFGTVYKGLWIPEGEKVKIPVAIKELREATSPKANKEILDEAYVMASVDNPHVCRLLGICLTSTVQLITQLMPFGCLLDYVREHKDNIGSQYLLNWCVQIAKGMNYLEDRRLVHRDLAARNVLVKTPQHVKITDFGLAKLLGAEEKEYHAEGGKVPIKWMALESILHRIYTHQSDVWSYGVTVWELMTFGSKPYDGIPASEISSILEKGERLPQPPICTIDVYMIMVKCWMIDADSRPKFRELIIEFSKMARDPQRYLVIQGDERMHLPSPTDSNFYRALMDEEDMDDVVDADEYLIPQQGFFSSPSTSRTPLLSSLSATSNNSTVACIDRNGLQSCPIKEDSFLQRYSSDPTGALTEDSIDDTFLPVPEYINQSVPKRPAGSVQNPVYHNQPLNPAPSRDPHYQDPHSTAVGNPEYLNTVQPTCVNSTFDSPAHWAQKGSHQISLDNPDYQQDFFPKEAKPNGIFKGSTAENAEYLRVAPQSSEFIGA
The target of assay [6] is Cyclin-dependent kinase 1 (Homo sapiens) (UniProt P06493). Briefly: Inhibition of CDC2 in human SKCO1 cells at 1 uM after 4 hrs using biotin labeled DLKPQNLLIDDK probe by mass-spectrometric analysis relative to control.
For assay [7], the target named is Interferon-induced, double-stranded RNA-activated protein kinase (Homo sapiens) (UniProt P19525). Briefly: Inhibition of PKR in human SKCO1 cells at 1 uM after 4 hrs using biotin labeled DLKPSNIFLVDTK probe by mass-spectrometric analysis relative to control. A digest of the protocol:
as §1

For assay [8], the target named is Serine/threonine-protein kinase Chk2 (Homo sapiens) (UniProt O96017). Briefly: Inhibition of CHK2 in human SKCO1 cells at 1 uM after 4 hrs using biotin labeled DLKPENVLLSSQEEDCLIK probe by mass-spectrometric analysis relative to control.
For assay [9], the target named is T2, Serine/threonine-protein kinase TAO3 (Homo sapiens) (UniProt Q9H2K8).
T2 sequence (whole entry): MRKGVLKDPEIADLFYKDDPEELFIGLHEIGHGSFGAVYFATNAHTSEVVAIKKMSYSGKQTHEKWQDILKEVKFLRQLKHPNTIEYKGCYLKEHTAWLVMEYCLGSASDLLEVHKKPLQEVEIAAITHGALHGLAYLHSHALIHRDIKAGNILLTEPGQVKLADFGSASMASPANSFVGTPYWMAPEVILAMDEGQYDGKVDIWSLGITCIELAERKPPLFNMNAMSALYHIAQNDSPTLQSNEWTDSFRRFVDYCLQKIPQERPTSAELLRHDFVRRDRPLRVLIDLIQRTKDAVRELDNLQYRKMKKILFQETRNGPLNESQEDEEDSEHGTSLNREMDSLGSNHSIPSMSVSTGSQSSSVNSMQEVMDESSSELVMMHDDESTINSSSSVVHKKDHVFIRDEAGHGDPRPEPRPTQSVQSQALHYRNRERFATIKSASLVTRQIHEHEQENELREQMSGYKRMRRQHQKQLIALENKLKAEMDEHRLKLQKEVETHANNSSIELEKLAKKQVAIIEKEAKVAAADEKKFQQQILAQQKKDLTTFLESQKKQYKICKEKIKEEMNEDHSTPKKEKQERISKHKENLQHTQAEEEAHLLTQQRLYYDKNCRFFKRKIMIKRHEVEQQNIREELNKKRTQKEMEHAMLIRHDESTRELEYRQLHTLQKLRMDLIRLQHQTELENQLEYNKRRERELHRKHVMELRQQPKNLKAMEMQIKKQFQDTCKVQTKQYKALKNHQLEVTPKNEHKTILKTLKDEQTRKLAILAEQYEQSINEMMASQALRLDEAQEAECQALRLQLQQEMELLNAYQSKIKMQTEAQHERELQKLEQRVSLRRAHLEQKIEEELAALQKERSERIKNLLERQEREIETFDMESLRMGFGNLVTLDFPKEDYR
Put plainly: Inhibition of TAO3 in human SKCO1 cells at 1 uM after 4 hrs using biotin labeled DIKAGNILLTEPGQVK probe by mass-spectrometric analysis relative to control. A digest of the protocol: as §1

Assay [10] deals with Serine/threonine-protein kinase tousled-like 2 (Homo sapiens) (UniProt Q86UE8). Put plainly: Inhibition of TLK2 in human SKCO1 cells at 1 uM after 4 hrs using biotin labeled YLNEIKPPIIHYDLKPGNILLVNGTACEIK probe by mass-spectrometric analysis relative to control. A digest of the protocol: as §1
Chain of Serine/threonine-protein kinase tousled-like 2 (Homo sapiens) (Q86UE8 whole entry, looked up): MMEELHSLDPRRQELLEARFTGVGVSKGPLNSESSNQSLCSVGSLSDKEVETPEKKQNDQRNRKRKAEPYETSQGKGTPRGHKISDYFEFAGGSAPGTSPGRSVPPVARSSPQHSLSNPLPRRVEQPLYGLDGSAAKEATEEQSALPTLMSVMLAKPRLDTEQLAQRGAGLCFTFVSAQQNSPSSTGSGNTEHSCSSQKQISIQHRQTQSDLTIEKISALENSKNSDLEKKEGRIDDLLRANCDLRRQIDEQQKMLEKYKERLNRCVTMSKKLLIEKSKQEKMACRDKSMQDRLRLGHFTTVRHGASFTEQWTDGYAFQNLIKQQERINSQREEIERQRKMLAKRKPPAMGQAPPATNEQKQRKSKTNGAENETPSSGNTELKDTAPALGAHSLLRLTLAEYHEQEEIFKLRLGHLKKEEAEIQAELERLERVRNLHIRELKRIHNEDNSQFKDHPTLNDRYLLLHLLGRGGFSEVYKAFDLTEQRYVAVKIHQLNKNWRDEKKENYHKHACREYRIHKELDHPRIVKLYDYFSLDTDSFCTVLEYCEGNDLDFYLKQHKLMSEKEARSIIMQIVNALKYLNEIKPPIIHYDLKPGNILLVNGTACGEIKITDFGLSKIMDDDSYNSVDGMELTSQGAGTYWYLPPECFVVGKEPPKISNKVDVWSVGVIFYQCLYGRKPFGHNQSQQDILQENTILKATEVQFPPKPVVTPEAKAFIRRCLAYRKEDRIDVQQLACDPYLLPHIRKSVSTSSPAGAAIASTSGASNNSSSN
Assay [11] has as its target Tyrosine-protein kinase Yes (Homo sapiens) (UniProt P07947). Briefly: Inhibition of YES in human SKCO1 cells at 1 uM after 4 hrs using biotin labeled QGAKFPIKWTAPEAALYGR probe by mass-spectrometric analysis relative to control.

Chain of Tyrosine-protein kinase Yes (Homo sapiens) (P07947 2-543 limits assumed): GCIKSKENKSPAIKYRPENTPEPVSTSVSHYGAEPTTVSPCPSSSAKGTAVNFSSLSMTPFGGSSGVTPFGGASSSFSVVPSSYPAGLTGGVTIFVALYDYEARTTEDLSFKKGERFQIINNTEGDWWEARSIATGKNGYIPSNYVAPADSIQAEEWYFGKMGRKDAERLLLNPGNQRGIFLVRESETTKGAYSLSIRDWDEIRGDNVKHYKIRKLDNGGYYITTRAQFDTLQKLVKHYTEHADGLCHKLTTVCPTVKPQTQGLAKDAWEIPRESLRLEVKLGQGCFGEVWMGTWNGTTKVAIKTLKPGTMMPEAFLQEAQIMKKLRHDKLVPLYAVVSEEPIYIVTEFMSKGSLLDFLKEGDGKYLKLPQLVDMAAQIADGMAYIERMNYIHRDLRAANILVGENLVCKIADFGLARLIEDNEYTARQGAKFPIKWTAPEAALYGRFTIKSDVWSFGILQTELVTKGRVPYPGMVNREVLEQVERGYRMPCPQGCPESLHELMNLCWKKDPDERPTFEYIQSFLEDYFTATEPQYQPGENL

For the compound `C=CC(=O)Nc1ccccc1Oc1nc(Nc2cnn(CCOC)c2)ncc1Cl`, the inhibition in [1] came out at 59.7%; in assay [2], 25.4%; in [3], 22.8%; in [4], 9.5%; in assay [5], 28.6%; in assay [6] it was 33.1%. Further, the inhibition in assay [7] is 2.5%; in assay [8], -6.3%; in [9] it was 9.6%; in assay [10], 3.8%; in [11], -0.9%.

`C=CC(=O)Nc1ccccc1Nc1nc(Nc2ccc(N3CCN(C)CC3)cc2)ncc1Cl`: the inhibition worked out at 78.5% in assay [1]; 40.6% in [2]; 41.5% in assay [3]; 31.5% in assay [4]; 47.6% in [5]; 47.7% in assay [6]. Also, the inhibition was 2.6% in assay [7]; 8.5% in [8]; 13.1% in assay [9]; -2.7% in [10]; 50.5% in [11].

On to `COc1cc(O)c2c(c1)/C=C/C[C@H](O)[C@H](O)C(=O)/C=C\C[C@H](C)OC2=O`, for which the inhibition in assay [1] is 51.4%; in [2], 32.5%; in assay [3], 31.8%; in assay [4] it was -3.7%; in assay [5], 14.5%; in assay [6], 46.6%. Moreover, the inhibition in assay [7] was -6.6%; in assay [8], 12.6%; in assay [9], 39.4%; in assay [10], -1.8%; in assay [11] it was 8.5%.

As usually defined, the inhibition is the change of the read-out against control, counted positive when it falls.
